Results as given in ChEMBL document CHEMBL4616716, “ONO-8430506: A Novel Autotaxin Inhibitor That Enhances the Antitumor Effect of Paclitaxel in a Breast Cancer Model” (ACS Med Chem Lett, 2020).

Columns and labels:
Autotaxin [1] = biological target: T1, Autotaxin (Homo sapiens, UniProt Q13822); assay: Inhibition of recombinant human ATX assessed as reduction in choline release using LPC(16:0) as substrate incubated for 15 hrs
How it was run: (§1)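 Recombinant human ATX with 16:0 LPC as substrate. Single-point inhibition was tested at 30 μM, and IC50 values were determined.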

[2] = Metabolic stability in rat hepatocytes assessed as parent compound remaining at 1 uM measured after 2 hrs by LC-MS/MS analysis; format: ADME, cell-based, Hepatocyte; details: read-out: Stability
How it was run: (§2)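 Human and rat hepatocyte incubation; percent parent remaining after 2 h.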

[3] = Metabolic stability in human hepatocytes assessed as parent compound remaining at 1 uM measured after 2 hrs by LC-MS/MS analysis; format: ADME, cell-based, Hepatocyte; details: read-out: Stability; how it was run: as §2
[4] = Octanol/phosphate buffer partition coefficient, LogD of compound at pH 7.4 mixed for 1 hr using benchtop-rotator followed by further incubation for 1 hr by ESI-LC-MS/MS analysis; format: physicochemical
[5] = Oral bioavailability in Sprague-Dawley rat at 3 mg/kg by LC-MS/MS analysis; format: ADME, organism-based; details: in vivo
How it was run: (§3)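 Single-dose rat PK, 1 mg/kg iv and 3 mg/kg po, n = 3. Plasma clearance was taken from the iv dose. Bioavailability was calculated from the iv and oral doses.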

[6] = Plasma clearance in Sprague-Dawley rat at 1 mg/kg, iv by LC-MS/MS analysis; format: ADME, organism-based; how it was run: as §3
[7] = Protein binding in human plasma measured after 4 hrs by LC-MS/MS analysis; format: ADME, cell-free; details: read-out: PPB (converted)
[8] = AUC in Sprague-Dawley rat at 0.5 mg/kg, po administered as single cassette dosing by LC-MS/MS analysis; format: ADME, organism-based; details: in vivo
How it was run: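 Rat cassette dosing, 0.5 mg/kg oral; plasma AUC reported.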

Autotaxin [9] = biological target: T1, Autotaxin; assay: Inhibition of LysoPLD activity of ATX in human plasma assessed as reduction in choline release using LPC(16:0) as substrate incubated for 15 hrs; format: cell-free
How it was run: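 LysoPLD activity in human plasma with 16:0 LPC as substrate; IC50 determined.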

[10] = Protein binding in rat plasma measured after 4 hrs by LC-MS/MS analysis; format: ADME, cell-free; details: read-out: PPB (converted)
Autotaxin [11] = biological target: T1, Autotaxin; assay: Selectivity index, ratio of IC50 for LysoPLD activity of ATX in human plasma to IC50 for recombinant human ATX assessed as reduction in choline release using LPC(16:0) as substrate incubated for 15 hrs
How it was run: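 Ratio of two IC50 values. One comes from LysoPLD activity in human plasma. The other comes from purified recombinant human ATX. Both assays use 16:0 LPC as substrate.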

Autotaxin [12] = biological target: T1, Autotaxin; assay: Inhibition of recombinant human ATX assessed as reduction in choline release at 30 uM using LPC(16:0) as substrate incubated for 15 hrs relative to control; how it was run: as §1
[13] = Drug metabolism in human hepatocytes assessed as compound isomerization by measuring conversion ratio at 1 uM incubated for 2 hrs by LC-MS/MS analysis; format: ADME, cell-based, Hepatocyte; details: read-out: Drug metabolism
How it was run: (§4)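 Hepatocytes from human, rat, dog and monkey were incubated with the trans isomer. The conversion ratio is the cis isomer concentration over the sum of cis and trans, 2 h after the start of incubation.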

[14] = Drug metabolism in monkey hepatocytes assessed as compound isomerization by measuring conversion ratio at 1 uM incubated for 2 hrs by LC-MS/MS analysis; format: ADME, cell-based, Macaca mulatta, Hepatocyte; details: rhesus monkey, read-out: Drug metabolism; how it was run: as §4
[15] = Drug metabolism in rat hepatocytes assessed as compound isomerization by measuring conversion ratio at 1 uM incubated for 2 hrs by LC-MS/MS analysis; format: ADME, cell-based, Hepatocyte; details: read-out: Drug metabolism; how it was run: as §4
[16] = Drug metabolism in dog hepatocytes assessed as compound isomerization by measuring conversion ratio at 1 uM incubated for 2 hrs by LC-MS/MS analysis; format: ADME, cell-based, Canis lupus familiaris, Hepatocyte; details: read-out: Drug metabolism; how it was run: as §4

Compound	IC50 (Autotaxin [1])	logD at 1 h [4]	fraction unbound at 4 h [7]	IC50 (Autotaxin [9])	fraction unbound at 4 h [10]	also measured
O=C(O)CCC(=O)N1CCc2c(n(Cc3ccccc3)c3ncccc23)C1	5400 nM					
O=C(O)CCCCC(=O)N1CCc2c(n(Cc3cccc(F)c3)c3ncccc23)C1	50 nM	0.51				remaining at 2 h, 1 µM [2]: 10%; remaining at 2 h, 1 µM [3]: 29%; bioavailability [5]: 30%; clearance [6]: 7.5 mL/min/kg
O=C(CC12CCC(C(=O)O)(CC1)CC2)N1CCc2c(n(Cc3ccc(F)cc3F)c3ncccc23)C1	9 nM		0.009	8.1 nM	0.043	AUC [8]: 472 ng·h/mL
CC(C)(CCCC(=O)N1CCc2c(n(Cc3cccc(F)c3)c3ncccc23)C1)C(=O)O	17 nM			260 nM		Ratio IC50 (Autotaxin [11]): 15
O=C(O)CCCCC(=O)N1CCc2c(n(Cc3ccccc3)c3ncccc23)C1	240 nM					
CC(=O)N1CCc2c(n(Cc3ccccc3)c3ncccc23)C1						inhibition (Autotaxin [12]): 51.6%
O=C(CC12CCC(C(=O)O)(CC1)C2)N1CCc2c(n(Cc3ccc(F)cc3F)c3ncccc23)C1	11 nM		0.008	7.9 nM	0.061	AUC [8]: 500 ng·h/mL

The next lines start with results.

IC50 (Autotaxin [1])	logD at 1 h [4]	fraction unbound at 4 h [7]	IC50 (Autotaxin [9])	fraction unbound at 4 h [10]	Compound	also measured
17 nM	1.07	0.007			O=C(C[C@H]1CC[C@H](C(=O)O)CC1)N1CCc2c(n(Cc3cccc(F)c3)c3ncccc23)C1	
19 nM	1.36	0.006	16 nM		O=C(C[C@H]1CC[C@@H](C(=O)O)CC1)N1CCc2c(n(Cc3ccc(F)cc3F)c3ncccc23)C1	
	1.15	0.016	7.3 nM	0.021	O=C(C[C@H]1CC[C@H](C(=O)O)CC1)N1CCc2c(n(Cc3ccc(F)cc3F)c3ncccc23)C1	metabolised at 2 h, 1 µM [13]: 29.8%; metabolised at 2 h, 1 µM [14]: 21.4%; metabolised at 2 h, 1 µM [15]: 14.4%; metabolised at 2 h, 1 µM [16]: 9%
